Activity calls are given as the source filed them. No cut-off for these calls is given here.
How the values were obtained:
[1] = test system: A-375; experiment: Induction of apoptosis in human A375 cells assessed as early apoptotic cells at 8 uM after 72 hrs by Alexa Fluor 488 Annexin/propidium iodide staining-based flow cytometric analysis (reference value: 2.07%); assay type: functional
[2] = test system: HepG2; experiment: Antiproliferative activity against human HepG2 cells after 72 hrs CCK8 assay; assay type: functional, cell-based; settings: HepG2, 72 h
[3] = test system: A-375; experiment: Induction of apoptosis in human A375 cells assessed as viable cells at 16 uM after 72 hrs by Alexa Fluor 488 Annexin/propidium iodide staining-based flow cytometric analysis (reference value: 86.07%); assay type: functional; settings: A-375, 72 h, read-out: Activity
[4] = target: Histone deacetylase 2 (Homo sapiens, UniProt Q92769); experiment: Inhibition of recombinant human HDAC2 using FLUOR DE LYS-Green as substrate after 1 hr by fluorescence assay
Histone deacetylase 2, sequence (Q92769 whole entry): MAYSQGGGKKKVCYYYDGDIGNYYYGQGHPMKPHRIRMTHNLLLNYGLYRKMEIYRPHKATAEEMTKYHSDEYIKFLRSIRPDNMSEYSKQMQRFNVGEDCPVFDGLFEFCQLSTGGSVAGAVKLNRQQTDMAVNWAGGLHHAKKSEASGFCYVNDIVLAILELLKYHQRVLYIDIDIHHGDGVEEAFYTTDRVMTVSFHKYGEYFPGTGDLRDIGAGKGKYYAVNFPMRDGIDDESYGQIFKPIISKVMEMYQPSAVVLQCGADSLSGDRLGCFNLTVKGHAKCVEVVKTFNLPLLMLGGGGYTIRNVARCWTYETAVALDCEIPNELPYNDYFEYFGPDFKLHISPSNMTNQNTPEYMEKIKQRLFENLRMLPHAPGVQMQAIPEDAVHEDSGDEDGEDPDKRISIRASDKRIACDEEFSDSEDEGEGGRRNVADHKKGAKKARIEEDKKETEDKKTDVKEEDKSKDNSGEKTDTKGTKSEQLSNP
Method in brief: (§1)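 Enzyme preincubated with a concentration series of inhibitor; Fluor de Lys-Green substrate equilibrated at 37 °C for 5 min, then added to start the reaction. Incubated 1 h at 37 °C, stopped with developer for 10 min at 25 °C, fluorescence read at ex 360/em 460 nm. Activity taken as percent of control; IC50 by regression of dose–inhibition data.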

[5] = Induction of DNA damage in human A375 cells assessed as phosphorylation of H2AX at Ser139 residues at 8 uM after 48 hrs relative to control; assay type: functional
Method in brief: (§2)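 A375 cells seeded 7000 per well, treated next day for 48 h. Whole-cell γH2AX (Ser139) immunoassay read by absorbance, normalised to cell number and expressed as percent of untreated control; mean ± SD, n = 3; t-test.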

[6] = test system: A-375; experiment: Induction of apoptosis in human A375 cells after 72 hrs by Alexa Fluor 488 Annexin/propidium iodide staining-based flow cytometric analysis; assay type: functional, cell-based
[7] = test system: A-375; experiment: Induction of apoptosis in human A375 cells assessed as late apoptotic cells at 8 uM after 72 hrs by Alexa Fluor 488 Annexin/propidium iodide staining-based flow cytometric analysis (reference value: 10.22%); assay type: functional
[8] = test system: A-375; experiment: Induction of apoptosis in human A375 cells assessed as necrotic cells at 16 uM after 72 hrs by Alexa Fluor 488 Annexin/propidium iodide staining-based flow cytometric analysis (reference value: 1.64%); assay type: functional
[9] = target: Histone deacetylase (Homo sapiens) (UniProt Q13547+O15379+Q9UBN7+Q92769+Q9UQL6+Q8WUI4+Q9BY41+Q96DB2+P56524+Q9UKV0+Q969S8); experiment: Inhibition of HDAC in human HeLa cell nuclear extracts at 0.1 to 10000 uM using FLUOR DE LYS-Green as substrate after 1 hr by fluorescence assay; assay type: protein assay; method in brief: as §1
[10] = target: T1, Histone deacetylase 8 (Homo sapiens, UniProt Q9BY41); experiment: Inhibition of recombinant human HDAC8 using FLUOR DE LYS as substrate after 1 hr by fluorescence assay
T1 sequence (Q9BY41 whole entry): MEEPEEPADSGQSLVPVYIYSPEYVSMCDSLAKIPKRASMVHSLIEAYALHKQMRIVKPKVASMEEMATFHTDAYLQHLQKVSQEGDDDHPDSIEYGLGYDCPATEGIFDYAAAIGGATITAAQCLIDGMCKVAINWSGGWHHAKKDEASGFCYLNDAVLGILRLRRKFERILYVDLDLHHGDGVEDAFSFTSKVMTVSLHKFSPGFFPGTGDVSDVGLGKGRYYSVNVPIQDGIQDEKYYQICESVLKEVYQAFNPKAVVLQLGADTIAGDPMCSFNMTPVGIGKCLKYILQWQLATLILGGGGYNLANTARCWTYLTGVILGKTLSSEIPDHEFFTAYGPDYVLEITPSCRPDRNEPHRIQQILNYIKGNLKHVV
Method in brief: (§3)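 Each isoform kit run with the enzyme preincubated with a concentration series of inhibitor, and substrate added after 5 min equilibration at 37 °C. Reaction ran 1 h at 37 °C, was stopped with developer for 10 min at 25 °C, and fluorescence was read at ex 360/em 460 nm. Activity taken as percent of control; IC50 by regression of dose–inhibition data.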

[11] = test system: A-375; experiment: Induction of apoptosis in human A375 cells assessed as late apoptotic cells at 2 uM after 72 hrs by Alexa Fluor 488 Annexin/propidium iodide staining-based flow cytometric analysis (reference value: 10.22%); assay type: functional
[12] = Induction of DNA damage in human A375 cells assessed as phosphorylation of H2AX at Ser139 residues at 16 uM after 48 hrs relative to control; assay type: functional; method in brief: as §2
[13] = test system: A-375; experiment: Induction of apoptosis in human A375 cells assessed as necrotic cells at 2 uM after 72 hrs by Alexa Fluor 488 Annexin/propidium iodide staining-based flow cytometric analysis (reference value: 1.64%); assay type: functional
[14] = test system: SMMC-7721; experiment: Antiproliferative activity against human SMMC7721 cells after 72 hrs CCK8 assay; assay type: functional, cell-based; settings: SMMC-7721, 72 h
Method in brief: (§4)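 Cells grown in RPMI1640 with 10% FBS, 1% penicillin/streptomycin, 37 °C, 5% CO2; log-phase cells seeded 3000–4000 per well, dosed after 12 h with a concentration series or solvent control for 72 h. CCK-8 added for 1 h, absorbance at 450 nm; IC50 from percent growth versus untreated control; mean of three experiments.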

[15] = test system: NCI-H1299; experiment: Antiproliferative activity against human H1299 cells after 72 hrs CCK8 assay; assay type: functional, cell-based; settings: NCI-H1299, 72 h
[16] = test system: A-375; experiment: Induction of apoptosis in human A375 cells assessed as viable cells at 8 uM after 72 hrs by Alexa Fluor 488 Annexin/propidium iodide staining-based flow cytometric analysis (reference value: 86.07%); assay type: functional; settings: A-375, 72 h, read-out: Activity
[17] = test system: A-375; experiment: Antiproliferative activity against human A375 cells after 72 hrs CCK8 assay; assay type: functional, cell-based; settings: A-375, 72 h
[18] = test system: NCI-H460; experiment: Antiproliferative activity against human H460 cells after 72 hrs CCK8 assay; assay type: functional, cell-based; settings: NCI-H460, 72 h; method in brief: as §4
[19] = test system: A-375; experiment: Induction of apoptosis in human A375 cells assessed as early apoptotic cells at 16 uM after 72 hrs by Alexa Fluor 488 Annexin/propidium iodide staining-based flow cytometric analysis (reference value: 2.07%); assay type: functional
[20] = test system: A-375; experiment: Induction of apoptosis in human A375 cells assessed as late apoptotic cells at 16 uM after 72 hrs by Alexa Fluor 488 Annexin/propidium iodide staining-based flow cytometric analysis (reference value: 10.22%); assay type: functional
[21] = test system: A549; experiment: Antiproliferative activity against human A549 cells after 72 hrs CCK8 assay; assay type: functional, cell-based; settings: A549, 72 h
[22] = test system: A-375; experiment: Induction of apoptosis in human A375 cells assessed as necrotic cells at 8 uM after 72 hrs by Alexa Fluor 488 Annexin/propidium iodide staining-based flow cytometric analysis (reference value: 1.64%); assay type: functional
[23] = test system: A-375; experiment: Induction of apoptosis in human A375 cells assessed as viable cells at 2 uM after 72 hrs by Alexa Fluor 488 Annexin/propidium iodide staining-based flow cytometric analysis (reference value: 86.07%); assay type: functional; settings: A-375, 72 h, read-out: Activity
[24] = test system: A-375; experiment: Anticlonogenic activity against human A375 cells after 7 days by crystal violet staining based assay; assay type: functional, cell-based
Method in brief: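 A375 cells seeded at 3000 per well, treated after 24 h with compound or DMSO; after 7 days colonies fixed in 3.7% formaldehyde and stained with 0.1% crystal violet.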

[25] = target: Histone deacetylase 3/NCoR1 (Homo sapiens, UniProt O15379); experiment: Inhibition of recombinant human HDAC3/NCOR1 using FLUOR DE LYS SIRT1 deacetylase substrate after 1 hr by fluorescence assay; assay type: protein-complex assay; method in brief: as §3
Histone deacetylase 3/NCoR1, sequence (O15379 whole entry): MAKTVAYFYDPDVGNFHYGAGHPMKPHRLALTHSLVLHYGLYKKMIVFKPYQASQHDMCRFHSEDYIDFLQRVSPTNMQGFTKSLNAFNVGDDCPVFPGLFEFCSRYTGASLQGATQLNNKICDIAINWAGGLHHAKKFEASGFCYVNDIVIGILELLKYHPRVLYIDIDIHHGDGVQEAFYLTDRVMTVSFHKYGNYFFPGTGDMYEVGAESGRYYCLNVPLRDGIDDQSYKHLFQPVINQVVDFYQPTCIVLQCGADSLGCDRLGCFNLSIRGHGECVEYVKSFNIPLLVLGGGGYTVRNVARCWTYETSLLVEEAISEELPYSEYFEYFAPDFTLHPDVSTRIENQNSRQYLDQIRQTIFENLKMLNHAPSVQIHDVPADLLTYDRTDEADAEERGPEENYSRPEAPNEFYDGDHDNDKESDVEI
Histone deacetylase 3/NCoR1, sequence (O75376 whole entry, further chain): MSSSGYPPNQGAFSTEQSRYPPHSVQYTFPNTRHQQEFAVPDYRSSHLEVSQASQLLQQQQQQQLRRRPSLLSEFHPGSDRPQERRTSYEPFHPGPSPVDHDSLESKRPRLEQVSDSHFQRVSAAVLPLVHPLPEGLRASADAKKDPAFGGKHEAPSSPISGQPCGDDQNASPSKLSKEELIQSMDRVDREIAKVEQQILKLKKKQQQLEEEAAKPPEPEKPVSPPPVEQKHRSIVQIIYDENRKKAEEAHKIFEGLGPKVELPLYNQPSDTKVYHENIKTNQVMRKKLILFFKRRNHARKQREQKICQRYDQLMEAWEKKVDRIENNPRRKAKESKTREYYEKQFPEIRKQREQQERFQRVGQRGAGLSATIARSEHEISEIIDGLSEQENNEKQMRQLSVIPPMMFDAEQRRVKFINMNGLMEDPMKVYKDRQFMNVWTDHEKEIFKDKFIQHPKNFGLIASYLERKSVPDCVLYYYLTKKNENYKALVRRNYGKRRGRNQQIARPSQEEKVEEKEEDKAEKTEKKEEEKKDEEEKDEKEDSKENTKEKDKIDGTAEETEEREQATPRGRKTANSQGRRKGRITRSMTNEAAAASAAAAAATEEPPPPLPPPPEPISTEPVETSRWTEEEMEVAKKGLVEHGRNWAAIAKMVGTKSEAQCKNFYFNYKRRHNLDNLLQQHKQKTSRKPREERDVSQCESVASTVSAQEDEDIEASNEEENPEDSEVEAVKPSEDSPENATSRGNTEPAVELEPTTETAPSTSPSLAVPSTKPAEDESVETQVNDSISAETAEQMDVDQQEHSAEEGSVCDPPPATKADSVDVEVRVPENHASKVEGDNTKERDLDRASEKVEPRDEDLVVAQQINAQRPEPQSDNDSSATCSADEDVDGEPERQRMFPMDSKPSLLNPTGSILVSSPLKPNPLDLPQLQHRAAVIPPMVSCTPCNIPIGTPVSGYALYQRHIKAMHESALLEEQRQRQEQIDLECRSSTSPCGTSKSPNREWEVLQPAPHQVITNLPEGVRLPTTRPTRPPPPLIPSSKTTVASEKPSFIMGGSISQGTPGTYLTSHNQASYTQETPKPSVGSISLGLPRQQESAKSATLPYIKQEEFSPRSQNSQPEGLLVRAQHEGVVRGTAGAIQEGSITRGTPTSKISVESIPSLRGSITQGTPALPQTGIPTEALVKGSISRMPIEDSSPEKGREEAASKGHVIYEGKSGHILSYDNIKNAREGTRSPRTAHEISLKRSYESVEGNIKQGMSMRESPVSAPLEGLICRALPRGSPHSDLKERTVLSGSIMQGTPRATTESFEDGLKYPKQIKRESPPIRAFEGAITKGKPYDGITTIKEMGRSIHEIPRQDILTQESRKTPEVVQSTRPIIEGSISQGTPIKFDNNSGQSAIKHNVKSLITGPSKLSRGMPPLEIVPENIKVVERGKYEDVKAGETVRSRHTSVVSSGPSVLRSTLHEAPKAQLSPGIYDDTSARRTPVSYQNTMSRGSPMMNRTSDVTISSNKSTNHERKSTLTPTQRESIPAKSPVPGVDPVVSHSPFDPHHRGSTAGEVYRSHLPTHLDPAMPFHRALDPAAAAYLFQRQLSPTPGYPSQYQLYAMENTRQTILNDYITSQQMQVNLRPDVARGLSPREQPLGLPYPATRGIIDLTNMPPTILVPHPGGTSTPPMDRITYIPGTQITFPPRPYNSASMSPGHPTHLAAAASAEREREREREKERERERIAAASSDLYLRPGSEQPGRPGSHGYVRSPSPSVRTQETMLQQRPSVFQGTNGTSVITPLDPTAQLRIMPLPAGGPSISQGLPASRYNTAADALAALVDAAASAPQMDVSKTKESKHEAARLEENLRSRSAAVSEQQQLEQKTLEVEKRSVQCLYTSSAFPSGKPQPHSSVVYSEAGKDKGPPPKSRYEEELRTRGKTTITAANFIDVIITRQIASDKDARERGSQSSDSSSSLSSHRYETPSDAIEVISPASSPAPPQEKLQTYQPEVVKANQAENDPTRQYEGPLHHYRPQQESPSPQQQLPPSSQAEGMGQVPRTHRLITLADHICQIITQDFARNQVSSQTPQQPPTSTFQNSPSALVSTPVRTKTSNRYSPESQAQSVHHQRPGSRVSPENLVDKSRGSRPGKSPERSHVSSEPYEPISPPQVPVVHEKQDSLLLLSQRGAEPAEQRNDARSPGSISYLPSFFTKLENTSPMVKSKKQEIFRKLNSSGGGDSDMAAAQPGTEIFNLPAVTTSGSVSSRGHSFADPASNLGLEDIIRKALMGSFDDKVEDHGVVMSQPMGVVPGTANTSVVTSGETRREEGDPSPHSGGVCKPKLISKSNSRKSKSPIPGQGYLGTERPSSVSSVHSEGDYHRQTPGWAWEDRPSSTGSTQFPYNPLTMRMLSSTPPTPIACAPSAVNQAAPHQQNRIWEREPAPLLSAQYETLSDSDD

[26] = test system: A-375; experiment: Induction of apoptosis in human A375 cells assessed as early apoptotic cells at 2 uM after 72 hrs by Alexa Fluor 488 Annexin/propidium iodide staining-based flow cytometric analysis (reference value: 2.07%); assay type: functional
[27] = target: Histone deacetylase 1 (Homo sapiens, UniProt Q13547); experiment: Inhibition of recombinant human HDAC1 using FLUOR DE LYS SIRT1 deacetylase substrate after 1 hr by fluorescence assay; method in brief: as §3
Histone deacetylase 1, sequence (Q13547 whole entry): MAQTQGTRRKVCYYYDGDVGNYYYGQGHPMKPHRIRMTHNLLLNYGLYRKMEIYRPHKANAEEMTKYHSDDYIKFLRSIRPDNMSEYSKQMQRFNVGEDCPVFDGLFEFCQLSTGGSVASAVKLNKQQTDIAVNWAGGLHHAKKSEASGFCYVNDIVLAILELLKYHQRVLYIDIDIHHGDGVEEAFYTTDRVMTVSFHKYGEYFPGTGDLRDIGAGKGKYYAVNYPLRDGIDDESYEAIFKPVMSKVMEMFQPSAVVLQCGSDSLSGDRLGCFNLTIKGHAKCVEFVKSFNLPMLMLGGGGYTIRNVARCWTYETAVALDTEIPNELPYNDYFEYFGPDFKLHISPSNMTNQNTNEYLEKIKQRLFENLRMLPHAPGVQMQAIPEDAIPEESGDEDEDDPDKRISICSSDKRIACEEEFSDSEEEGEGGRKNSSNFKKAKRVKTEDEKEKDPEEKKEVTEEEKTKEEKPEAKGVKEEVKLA

[28] = test system: A-375; experiment: Cell cycle arrest in human A375 cells assessed as accumulation at G2/M phase at 8 uM after 72 hrs by propidium iodide/RNase staining based flow cytometric analysis relative to control; assay type: functional
Method in brief: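 A375 cells (1.6 × 10^5 per well) plated 12 h, then treated with compound or DMSO for 72 h. Cells fixed overnight in 70% ethanol in phosphate buffer at –20 °C, stained 30 min at room temperature with RNase:PI (1:9). DNA content read by flow cytometry.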

[29] = target: T2, Protein deacetylase HDAC6 (Homo sapiens, UniProt Q9UBN7); experiment: Inhibition of recombinant human HDAC6 using FLUOR DE LYS SIRT1, deacetylase as substrate after 1 hr by fluorescence assay; method in brief: as §3
T2 sequence (Q9UBN7 whole entry): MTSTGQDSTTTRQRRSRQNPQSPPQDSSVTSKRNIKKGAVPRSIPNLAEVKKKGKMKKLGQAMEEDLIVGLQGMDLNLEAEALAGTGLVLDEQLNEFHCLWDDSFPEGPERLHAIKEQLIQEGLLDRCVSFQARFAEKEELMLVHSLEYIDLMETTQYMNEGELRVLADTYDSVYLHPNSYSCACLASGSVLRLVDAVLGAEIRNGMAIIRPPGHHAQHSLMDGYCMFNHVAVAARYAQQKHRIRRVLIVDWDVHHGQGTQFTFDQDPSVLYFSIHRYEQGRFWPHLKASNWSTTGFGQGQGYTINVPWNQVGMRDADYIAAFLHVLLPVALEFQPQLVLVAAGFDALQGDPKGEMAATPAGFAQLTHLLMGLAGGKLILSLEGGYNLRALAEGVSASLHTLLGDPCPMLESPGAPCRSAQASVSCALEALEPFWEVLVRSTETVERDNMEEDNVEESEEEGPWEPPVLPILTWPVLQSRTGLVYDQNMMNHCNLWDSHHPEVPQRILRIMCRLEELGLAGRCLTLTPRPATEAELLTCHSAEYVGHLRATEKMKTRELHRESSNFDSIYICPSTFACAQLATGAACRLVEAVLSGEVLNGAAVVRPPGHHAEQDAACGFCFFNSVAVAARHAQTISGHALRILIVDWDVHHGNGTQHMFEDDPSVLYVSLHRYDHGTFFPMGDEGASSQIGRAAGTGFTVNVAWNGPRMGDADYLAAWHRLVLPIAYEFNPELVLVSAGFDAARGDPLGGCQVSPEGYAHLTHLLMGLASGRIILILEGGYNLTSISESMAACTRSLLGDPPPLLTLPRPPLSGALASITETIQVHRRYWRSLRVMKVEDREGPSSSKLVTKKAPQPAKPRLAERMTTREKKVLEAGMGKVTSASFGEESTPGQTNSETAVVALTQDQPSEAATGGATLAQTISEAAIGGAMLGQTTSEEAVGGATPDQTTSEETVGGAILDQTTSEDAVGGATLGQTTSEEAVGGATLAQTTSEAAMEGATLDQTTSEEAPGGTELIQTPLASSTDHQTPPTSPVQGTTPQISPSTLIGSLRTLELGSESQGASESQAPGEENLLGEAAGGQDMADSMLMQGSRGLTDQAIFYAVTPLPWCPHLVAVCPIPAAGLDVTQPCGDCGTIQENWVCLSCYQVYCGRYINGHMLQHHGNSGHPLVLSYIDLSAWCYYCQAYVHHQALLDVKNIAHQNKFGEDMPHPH

| SMILES | Activity [1] [%] | viability at 16 µM [3] [%] | Activity [5] [%] | Activity [7] [%] | Activity [8] [%] | Activity [11] [%] | Activity [12] [%] | Activity [13] [%] | IC50 [14] [µM] | IC50 [15] [µM] | viability at 8 µM [16] [%] | IC50 [18] [µM] | Activity [19] [%] | Activity [20] [%] | Activity [22] [%] | viability at 2 µM [23] [%] | Activity [26] [%] | Activity [28] [%] | also measured |
| --- | --- | --- | --- | --- | --- | --- | --- | --- | --- | --- | --- | --- | --- | --- | --- | --- | --- | --- | --- |
| Nc1ccccc1NC(=O)CCCc1ccc(N(CCCl)CCCl)cc1 | 7.39 | 35.2 | 159 | 42.54 | 3.78 | 11.63 | 213.3 | 2.77 | 4 | 5.5 | 38 | 3.1 | 12.31 | 48.69 | 12.05 | 79.8 | 5.76 | 79.2 | IC50 [2]: 14.2 µM; IC50 [4]: 32.9 µM; Activity [6]: Dose-dependent effect; inhibition [9]: Active; IC50 [10]: 75.2 µM; IC50 [17]: 6.1 µM; IC50 [21]: 6.2 µM; Activity [24]: Dose-dependent effect; IC50 [25]: 9.52 µM; IC50 [27]: > 160 µM; IC50 [29]: > 160 µM |
| O=C(O)CCCc1ccc(N(CCCl)CCCl)cc1 [CHLORAMBUCIL] | 2.11 | 71.1 | 128.9 | 8.41 | 6.44 | 6.95 | 128.6 | 1.36 | 163 | 116 | 87.1 | 28.9 | 4.21 | 18.21 | 2.34 | 90.1 | 1.62 | 47.6 | – |
| CC(=O)Nc1ccc(C(=O)Nc2ccccc2N)cc1 [TACEDINALINE] | 19.04 | 36 | 104.5 | 9.09 | 1.01 | 11.03 | 118.8 | 1.04 | 16.9 | – | 70.4 | 9.7 | 36.31 | 26.71 | 0.71 | 78.4 | 9.54 | 10.8 | – |
